Legend:
[1] = test system: PC3; assay: XTT cell viability assay, PC3; type: cell-based, human
[2] = test system: HEK-293T; assay: XTT cell viability assay, HEK-293T; type: cell-based, human; conditions: HEK-293T (nontumorigenic)
Outline: (§1)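 HEK-293 cells kept in DMEM with 10% FBS, 1% NEAA and PenStrep at 37 °C, 5% CO2. Seeded at 5000 cells/well in phenol-red-free, antibiotic-free DMEM (10% FBS, 2 mM L-glutamine) and grown 24 h. Test compound was dissolved in 1% DMSO, diluted in water and dosed at 0.1–200 μM final for 24 or 72 h. XTT was added at 0.3 mg/mL for 4 h, and A450 read. IC50 is the concentration halving proliferation against untreated cells, from ≥2 independent experiments in triplicate.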

[3] = test system: A498; assay: XTT cell viability assay, A498; type: cell-based, human
[4] = test system: DU145; assay: XTT cell viability assay, DU145; type: cell-based, human
Outline: as §1, with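 “Cells kept” for “HEK-293 cells kept”, “in RPMI-1640” for “in DMEM”, “antibiotic-free RPMI” for “antibiotic-free DMEM”, “and added” for “and dosed”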

[5] = test system: UO31; assay: XTT cell viability assay, UO31; type: cell-based, human
Outline: as §1, with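 “Cells kept” for “HEK-293 cells kept”, “in RPMI-1640” for “in DMEM”, “antibiotic-free RPMI” for “antibiotic-free DMEM”, “and added” for “and dosed”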

[6] = test system: Caki-1; assay: XTT cell viability assay, Caki-1; type: cell-based, human
Outline: as §1, with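 “Cells kept” for “HEK-293 cells kept”, “in RPMI-1640” for “in DMEM”, “antibiotic-free RPMI” for “antibiotic-free DMEM”, “and added” for “and dosed”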

[7] = test system: PKCι-par6; conditions: PKCι-par6 in vitro; cited from earlier work
[8] = test system: plasmid (pBR322) DNA; assay: electrophoresis mobility shift assay with plasmid DNA; type: binding; conditions: metal/DNAbp ratios 0.25-2.0, 37 °C, 20 h, pH 7.39
Outline: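 pBR322 DNA (20 μg/mL) in 5 mM Tris/HCl, 50 mM NaClO4, pH 7.39 incubated with test compound ([…] metal complex/DNAbp) for 20 h at 37 °C in the dark; free DNA and cisplatin-treated DNA as controls. Samples run on 1% agarose gel, 1.5 h at 80 V in Tris-acetate/EDTA, stained 30 min with GelRed.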

[9] = test system: PI3 kinases; assay: HotSpot kinase assay, lipid PI3 kinases; type: biochemical; conditions: IC50 values only plotted in Figure 8
[10] = test system: CT-DNA; conditions: physiological pH / pH 7; cited from earlier work
[11] = test system: panel of 30 kinases; assay: HotSpot kinase assay, panel of 30 nonlipid kinases; type: biochemical; conditions: even at concentrations of 100 μM

Structure (SMILES) | IC50 ([1]; PC3, 24 h incubation) | IC50 ([1]; PC3, 72 h incubation) | IC50 ([2]; 24 h incubation) | IC50 ([2]; 72 h incubation) | IC50 ([3]; A498, 24 h incubation) | IC50 ([3]; A498, 72 h incubation) | IC50 ([4]; DU145, 24 h incubation) | IC50 ([4]; DU145, 72 h incubation) | IC50 ([5]; UO31, 24 h incubation) | IC50 ([5]; UO31, 72 h incubation) | IC50 ([6]; Caki-1, 24 h incubation) | IC50 ([6]; Caki-1, 72 h incubation) | IC50 [7] | effect on electrophoretic mobility of plasmid forms [8] | inhibition of PI3 kinase family [9] | interaction with CT-DNA [10] | inhibition of enzymatic activity of 30 kinases [11]
COc1ccc(C[C]2([Ti+2][C]3(Cc4ccc(OC)cc4)C=CC=C3)C=CC=C2)cc1.[Cl-].[Cl-] [Titanocene Y] | > 200 µM | 58.1 ± 11.2 µM | > 200 µM | > 200 µM | > 200 µM | > 29.6 µM | > 200 µM | 55.2 ± 7.9 µM | > 200 µM | > 200 µM | > 200 µM | 29.4 ± 4.2 µM |  |  |  |  | 
OC[C@H]1O[C@H]([S-])[C@H](O)[C@@H](O)[C@@H]1O.[Au+] [aurothioglucose] |  |  |  |  |  |  |  |  |  |  |  |  | ~1000 nM |  |  |  | 
O=C(O)CC([S-])C(=O)O.[Au+] (stereo not shown) [aurothiomalate] |  |  |  |  |  |  |  |  |  |  |  |  | ~1000 nM |  |  |  | 
N.N.[Cl][Pt][Cl] [cisplatin] | 92 ± 18 µM | 14 ± 2.3 µM | 64.4 ± 7.9 µM | 3.2 ± 0.13 µM | 74.7 ± 6 µM | 37.2 ± 4.6 µM | 44.5 ± 0.33 µM | 12.1 ± 3.9 µM | > 100 µM | 8.9 ± 2.7 µM | 68.8 ± 0.14 µM | 29 ± 4.1 µM |  | decrease in mobility of the CCC form and an increase in mobility of the OC form |  |  | 
O=C(O)C[P+]([Au-][Cl])(c1ccccc1)c1ccccc1 [compound 6, [HOC(O)CH2PPh2AuCl]] | 38.2 ± 2.2 µM | 30.2 ± 4.2 µM | 36.5 ± 3.3 µM | 9.7 ± 2.5 µM | 58 ± 11 µM | 43 ± 4.9 µM | 34.7 ± 1.8 µM | 31.3 ± 3.1 µM | 27.3 ± 2.7 µM | 5.2 ± 1.6 µM | 33.8 ± 2.1 µM | 23 ± 4.1 µM |  | does not affect the mobility of the faster-running supercoiled form |  |  | 
[Cl-].[Cl-].[Ti+4].c1cc[cH-]c1.c1cc[cH-]c1 [titanocene dichloride] | > 200 µM | > 200 µM | > 200 µM | > 200 µM | > 200 µM | > 200 µM | > 200 µM | > 200 µM | > 200 µM | > 200 µM | > 200 µM | > 200 µM |  |  | inhibits exclusively protein kinases of the PI3 kinase family at nanomolar concentrations | does not interact with CT-DNA | did not inhibit the enzymatic activity to levels of 50% or below
